MT stabilizer – microtubule stabilizers in HeLa cells. HeLa tubulin immunostaining HCS, 24 h; share of cells brighter than vehicle mean+2SD. % tubulin-high responders, % at 10 µM. hit rate 0.83% among 200,000. AID 2205;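 active means plate Z-score above 3 for both tubulin-high and condensed-nucleus cell shares, with cell loss under 80%, at 10 µM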;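 further: anti alpha tubulin signal scored within the nucleus-defined area of each cell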
Insulin prom up – MIN6 insulin promoter up-regulation; MIN6 insulin promoter-GFP reporter, high-content imaging; active compounds read high; z-score at 5 µM; hit rate 0.3% among 190,000; AID 1625;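 active means z-score above 3 at 5 µM with at least 500 cells counted in the well; inconclusive means wells under 500 cells, flagged as cytotoxic or low count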
bCat nuc transl – modulators of beta-catenin nuclear translocation. HeLa beta-catenin nuclear translocation, immunofluorescence imaging. nuclear translocation activity, % at 5 µM. hit rate 0.3% among 190,000. AID 1665;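 active means nuclear translocation activity above 50% at 5 µM, with a well cell count of 50 or more; inconclusive means wells under 50 cells across six images, flagged as toxic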;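 further: per-cell ratio of nuclear to cytoplasmic median beta-catenin stain intensity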
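Test system: human HeLa cells, endogenous beta-catenin. Times: 24 h compound exposure, 37°C. Measured by: beta-catenin immunofluorescence imaging with DAPI.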
HSV replic up – increases HSV replication in cells. HSV replication augmentation in cells, fold increase. maximum fold increase. hit rate 0.005% among 220,000. AID 1956; in the data active means maximum fold increase above about 1.5; inconclusive means no clear call, values can overlap the other calls; tested in PC3 cells
Furin inhibitor – blocks human furin protease activity; hit rate 0.061% among 220,000; inhibition, % at 20 µM or 30 µM; purified furin, fluorogenic substrate cleavage; AID 463115; P09958; in the data active means inhibition above about 25%
Target sequence (P09958 108-714 limits assumed): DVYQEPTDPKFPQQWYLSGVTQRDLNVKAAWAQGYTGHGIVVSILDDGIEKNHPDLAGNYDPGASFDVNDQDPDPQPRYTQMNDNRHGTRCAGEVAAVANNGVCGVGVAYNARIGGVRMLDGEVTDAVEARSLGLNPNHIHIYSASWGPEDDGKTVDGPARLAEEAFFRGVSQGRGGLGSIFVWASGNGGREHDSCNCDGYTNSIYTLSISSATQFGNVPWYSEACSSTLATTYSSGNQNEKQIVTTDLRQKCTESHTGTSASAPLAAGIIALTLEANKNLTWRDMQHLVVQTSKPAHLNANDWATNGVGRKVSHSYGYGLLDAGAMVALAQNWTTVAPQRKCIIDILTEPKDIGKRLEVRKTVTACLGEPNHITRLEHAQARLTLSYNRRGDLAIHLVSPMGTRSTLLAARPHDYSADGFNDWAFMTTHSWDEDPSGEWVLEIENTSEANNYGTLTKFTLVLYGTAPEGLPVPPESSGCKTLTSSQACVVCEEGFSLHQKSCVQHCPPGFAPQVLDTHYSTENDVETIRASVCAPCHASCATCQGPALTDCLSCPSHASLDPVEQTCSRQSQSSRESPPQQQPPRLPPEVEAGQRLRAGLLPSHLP
Autophagy HCS – alters autophagy in cells. MEF GFP-LC3 puncta imaging; test concentration mostly 10 µM. hit rate 0.98% among 190,000. calls only at 10 µM (by protocol);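 active means percentage of spot-positive cells more than 3 SD above its plate mean, without a fluorescence outlier flag or 80% toxicity; inconclusive means no clear call, values can overlap the other calls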
Hits are given with their value. Shown are actives, neighbours in structure and some others; about 1.9% of the full set was active somewhere.

For Cc1ccc(-c2nc(SCC(=O)Nc3cc(S(=O)(=O)N4CCCCC4)ccc3Cl)n[nH]2)cc1 the results were MT stabilizer inactive, Insulin prom up inactive, bCat nuc transl inactive, HSV replic up inactive, Furin inhibitor inactive and Autophagy HCS inactive.
`CCOC(=O)c1cnn(-c2nc(-c3ccc(C)cc3)cs2)c1C(F)(F)F` gave MT stabilizer 29, Insulin prom up inactive, bCat nuc transl inactive, HSV replic up inactive, Furin inhibitor inactive and Autophagy HCS inactive.
For CCCN(CCC)C(=O)Cn1c(=O)c2sccc2n2c(=S)sc(-c3ccccc3)c12 the results were MT stabilizer inactive, Insulin prom up inactive, bCat nuc transl inactive, Furin inhibitor inactive and Autophagy HCS active.
Screening O=C(N/N=C/c1cccs1)c1cc(-c2ccc3ccccc3c2)n[nH]1 returned MT stabilizer inactive, Insulin prom up inactive, bCat nuc transl inactive, HSV replic up inactive, Furin inhibitor inactive and Autophagy HCS inactive.
`COc1cc(/C=C(\C#N)C(=O)c2c[nH]c3ccccc23)cc(OC)c1O` gave MT stabilizer inactive, Insulin prom up inactive, bCat nuc transl inactive, HSV replic up inconclusive, Furin inhibitor inactive and Autophagy HCS inactive.
`O=c1[nH]c(=O)n(C2CCCCCC2)c(O)c1C=NCc1ccc(F)cc1` gave MT stabilizer inactive, Insulin prom up inactive, HSV replic up inactive, Furin inhibitor inactive and Autophagy HCS inactive.
For CCc1cc2c(CN3CCN(C)CC3)cc(=O)oc2cc1O the results were MT stabilizer inactive, Insulin prom up inactive, bCat nuc transl inactive, HSV replic up inactive, Furin inhibitor inactive and Autophagy HCS inactive.
Screening C#CCOc1ccc(C2C3=C(COC3=O)Nc3cc4c(cc32)OCO4)cc1OC (centres undefined) returned MT stabilizer inactive, Insulin prom up inactive, bCat nuc transl 61, HSV replic up inactive, Furin inhibitor inactive and Autophagy HCS inactive.
For Cc1nc(N)c(Cc2ccccc2F)c(N)n1 the results were MT stabilizer inactive, Insulin prom up inactive, bCat nuc transl inactive, HSV replic up inactive, Furin inhibitor inactive and Autophagy HCS inactive.
Screening CCOc1ccc(OCc2ccc(C(=O)N(CC)CC)cc2)cc1 returned MT stabilizer inactive, Insulin prom up inactive, bCat nuc transl inactive, HSV replic up inactive, Furin inhibitor inactive and Autophagy HCS inactive.
For Cc1nn(-c2ccc(F)cc2)c(C)c1NS(=O)(=O)c1ccc2ccccc2c1 the results were MT stabilizer 26, Insulin prom up inactive, bCat nuc transl inactive, Furin inhibitor inactive and Autophagy HCS inactive.
Cc1cc(Cn2ccnc2)c(C)cc1Cn1ccnc1 was read as MT stabilizer 42.9, Insulin prom up inactive, bCat nuc transl inactive, HSV replic up inactive, Furin inhibitor inactive and Autophagy HCS inactive.
Screening O=C(C1=C[C@H](C2CCCCC2)C[C@H](OCCCCO)O1)N1CCN(Cc2ccccc2)CC1 returned MT stabilizer inactive, Insulin prom up inactive, bCat nuc transl inactive, HSV replic up inactive, Furin inhibitor inactive and Autophagy HCS inactive.
For CCN(CC)CCN(C)c1ccc(N2C(=O)C3CC=CCC3C2=O)cc1[N+](=O)[O-] (centres undefined) the results were MT stabilizer inactive, Insulin prom up inactive, bCat nuc transl inactive, HSV replic up inactive, Furin inhibitor inactive and Autophagy HCS active.
`CCOC(=O)C1CCCN(C(=O)c2cc3cc(Br)ccc3oc2=O)C1` (centres undefined) gave MT stabilizer inactive, Insulin prom up inactive, bCat nuc transl inactive, HSV replic up inactive, Furin inhibitor inactive and Autophagy HCS inactive.
For CC(C)CNC(=S)N(Cc1ccco1)Cc1cc2cc3c(cc2[nH]c1=O)OCCO3 the results were MT stabilizer 33, Insulin prom up inactive, bCat nuc transl inactive, HSV replic up inactive, Furin inhibitor inactive and Autophagy HCS inactive.
Screening CCOC(=O)C1=C(c2ccccc2)O/C(=C(/C#N)C(F)(F)F)S1 returned MT stabilizer inactive, Insulin prom up inactive, bCat nuc transl inactive, HSV replic up inactive, Furin inhibitor inactive and Autophagy HCS active.
Screening Nc1[nH]ncc1-c1ccc(Cl)cc1 returned MT stabilizer inactive, Insulin prom up inactive, bCat nuc transl inactive, HSV replic up inactive, Furin inhibitor inactive and Autophagy HCS active.
Screening COc1ccc2[nH]cc(C=O)c2c1 returned MT stabilizer inactive, Insulin prom up inactive, bCat nuc transl inactive, HSV replic up inactive, Furin inhibitor inactive and Autophagy HCS inactive.
`Cc1ccc2nc(/C(C#N)=C\c3ccc(Oc4ccc(C(F)(F)F)cc4[N+](=O)[O-])cc3)[nH]c2c1` gave MT stabilizer inactive, Insulin prom up inactive, bCat nuc transl inactive, HSV replic up inactive, Furin inhibitor inactive and Autophagy HCS inactive.
Screening Cc1ccc(N2C(=O)c3cccc4c([N+](=O)[O-])ccc(c34)C2=O)c2cccnc12 returned Insulin prom up inactive, bCat nuc transl 52 and Furin inhibitor inactive.
C/C(=N\NC(=O)CC1(C)OCCO1)c1cccs1 was read as MT stabilizer inactive, Insulin prom up inactive, bCat nuc transl inactive, HSV replic up inactive, Furin inhibitor inactive and Autophagy HCS active.
For C(=C\c1ccccc1)/CSc1nnc(-c2ccccc2)n1Cc1ccco1 the results were MT stabilizer 23.2, Insulin prom up inactive, bCat nuc transl 141.1, HSV replic up inactive, Furin inhibitor inactive and Autophagy HCS inactive.
Screening CC1(C)CC2CC(C)(CN2C(=O)c2ccc([N+](=O)[O-])cc2[N+](=O)[O-])C1 (centres undefined) returned MT stabilizer inactive, Insulin prom up inactive, bCat nuc transl inactive, HSV replic up inactive, Furin inhibitor inactive and Autophagy HCS inactive.
CCc1cc2cc3c(cc2nc1SCC(=O)Nc1cc(C)on1)OCO3 was read as MT stabilizer inactive, Insulin prom up inactive, bCat nuc transl inactive, HSV replic up inactive, Furin inhibitor inactive and Autophagy HCS active.
`O=C(N/N=C/c1cccs1)c1cc(-c2cccc3ccccc23)n[nH]1` gave MT stabilizer inactive, Insulin prom up inactive, bCat nuc transl 120, HSV replic up inactive, Furin inhibitor inactive and Autophagy HCS inactive.
Screening Cc1c(NC(=O)c2ccc(Cl)c(S(=O)(=O)N3CCOCC3)c2)c(=O)n(-c2ccccc2)n1C returned MT stabilizer inactive, Insulin prom up inactive, bCat nuc transl inactive, HSV replic up inactive, Furin inhibitor 30 and Autophagy HCS inactive.
Cc1ccc(C(=O)c2cc([N+](=O)[O-])ccc2N2CCOCC2)c(C)c1 was read as MT stabilizer inactive, Insulin prom up inactive, bCat nuc transl 135, HSV replic up inactive, Furin inhibitor inactive and Autophagy HCS inactive.
Screening Cc1ccccc1OCc1nc2ccccc2c(=O)n1NC(=O)c1ccco1 returned MT stabilizer inactive, Insulin prom up inactive, bCat nuc transl inactive, HSV replic up inactive, Furin inhibitor inactive and Autophagy HCS inactive.
`Cc1ccc(-n2c(P(C)(=O)O)nc3ccccc32)cc1` gave MT stabilizer inactive, Insulin prom up inactive, bCat nuc transl inactive, HSV replic up inactive, Furin inhibitor inactive and Autophagy HCS inactive.
Screening COc1ccccc1NC(=S)N(Cc1ccco1)Cc1cc2cccc(C)c2[nH]c1=O returned MT stabilizer inactive, Insulin prom up inactive, bCat nuc transl inactive, HSV replic up inactive, Furin inhibitor inactive and Autophagy HCS inactive.

Screening results: PubChem, several laboratories
